According to ChEMBL document CHEMBL1795205, “The new 5- or 6-azapyrimidine and cyanuric acid derivatives of l-ascorbic acid bearing the free C-5 hydroxy or C-4 amino group at the ethylenic spacer: CD-spectral absolute configuration determination and biological activity evaluations” (Eur J Med Chem, 2011):
Active and inactive are the calls of the source. The rule behind the calls is not given here.

What was measured:
SW-620 [1] = assay: Induction of cell cycle arrest in human SW620 cells assessed as accumulation at G2/M phase at 1 uM after 24 hrs by flow cytometry (reference value: 10.7 +/- 0.07%); format: functional
HeLa [2] = assay: Induction of cell cycle arrest in human HeLa cells assessed as accumulation at subG1 phase at 5 uM after 48 hrs by flow cytometry relative to control; format: functional
In short: (§1)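 Cells were seeded at 3×10⁵ per well in 6-well plates and treated after overnight incubation for 24 and 48 h. They were trypsinized, washed three times in PBS, fixed in cold ethanol and stored at −20 °C. Pellets were washed twice in PBS and treated with RNase A at 37 °C for 15 min, then stained with PI for 30 min in the dark. DNA content was measured by flow cytometry.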

SW-620 [3] = assay: Induction of cell cycle arrest in human SW620 cells assessed as accumulation at subG1 phase at 1 uM after 48 hrs by flow cytometry (reference value: 0.18 +/- 0.036%); format: functional
WI-38 = assay: Cytotoxicity against human WI38 cells assessed as inhibition of cell proliferation after 72 hrs by MTT assay; format: cell-based; settings: WI-38, 72 h
In short: (§2)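 Monolayer cells grown in DMEM with 10% FBS were seeded on day 0 at 3000–6000 cells/well, set by each line's doubling time. Agents were added the next step in five 10-fold dilutions (0.01–100) for 72 h, with DMSO ≤0.1% and a solvent control. MTT absorbance was converted to percentage growth versus untreated wells on the same plate. Where all PGs exceeded 50, the top concentration was reported as ">". ANOVA/Tukey, p<0.05.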

HeLa [4] = assay: Induction of cell cycle arrest in human HeLa cells assessed as accumulation at subG1 phase at 1 uM after 24 hrs by flow cytometry relative to control; format: functional; in short: as §1
MIA PaCa-2 [5] = assay: Induction of cell cycle arrest in human MIAPaCa2 cells assessed as accumulation at S phase at 1 uM after 24 hrs by flow cytometry (reference value: 34.3 +/- 0.07%); format: functional
MIA PaCa-2 [6] = assay: Induction of cell cycle arrest in human MIAPaCa2 cells assessed as accumulation at subG1 phase at 1 uM after 24 hrs by flow cytometry (reference value: 0.32 +/- 0.009%); format: functional
MIA PaCa-2 [7] = assay: Induction of cell cycle arrest in human MIAPaCa2 cells assessed as accumulation at G1 phase at 5 uM after 24 hrs by flow cytometry (reference value: 55.4 +/- 0.01%); format: functional
HeLa [8] = assay: Induction of cell cycle arrest in human HeLa cells assessed as accumulation at G2/M phase at 5 uM after 24 hrs by flow cytometry relative to control; format: functional; in short: as §1
SW-620 [9] = assay: Induction of cell cycle arrest in human SW620 cells assessed as accumulation at S phase at 1 uM after 24 hrs by flow cytometry (reference value: 37.7 +/- 0.01%); format: functional
MIA PaCa-2 [10] = assay: Induction of cell cycle arrest in human MIAPaCa2 cells assessed as accumulation at G2/M phase at 5 uM after 24 hrs by flow cytometry (reference value: 10.3 +/- 0.07%); format: functional
SW-620 [11] = assay: Induction of cell cycle arrest in human SW620 cells assessed as accumulation at subG1 phase at 5 uM after 24 hrs by flow cytometry (reference value: 0.37 +/- 0.36%); format: functional
HepG2 = assay: Cytostatic activity against human HepG2 cells assessed as inhibition of cell proliferation after 72 hrs by MTT assay; format: functional, cell-based; settings: HepG2, 72 h; in short: as §2
MIA PaCa-2 [12] = assay: Cytostatic activity against human MIAPaCa2 cells assessed as inhibition of cell proliferation after 72 hrs by MTT assay; format: functional, cell-based; settings: MIA PaCa-2, 72 h; in short: as §2
HeLa [13] = assay: Induction of cell cycle arrest in human HeLa cells assessed as accumulation at subG1 phase at 5 uM after 24 hrs by flow cytometry relative to control; format: functional; in short: as §1
HeLa [14] = assay: Induction of apoptosis in human HeLa cells at 1 to 5 uM after 24 to 48 hrs by annexin V/PI staining; format: functional, cell-based
In short: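 Cells were seeded on slides, incubated 24 h, then exposed to compound for 24 and 48 h. They were washed with PBS and binding buffer, incubated with annexin-V for 10 min, washed with binding buffer, and stained with PI.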

HeLa [15] = assay: Induction of cell cycle arrest in human HeLa cells assessed as accumulation at S phase at 1 uM after 48 hrs by flow cytometry relative to control; format: functional; in short: as §1
SW-620 [16] = assay: Induction of cell cycle arrest in human SW620 cells assessed as accumulation at G1 phase at 5 uM after 24 hrs by flow cytometry (reference value: 51.6 +/- 0.07%); format: functional
HeLa [17] = assay: Induction of cell cycle arrest in human HeLa cells assessed as accumulation at S phase at 5 uM after 24 hrs by flow cytometry relative to control; format: functional; in short: as §1
HeLa [18] = assay: Cytostatic activity against human HeLa cells assessed as inhibition of cell proliferation after 72 hrs by MTT assay; format: functional, cell-based; in short: as §2
HeLa [19] = assay: Induction of cell cycle arrest in human HeLa cells assessed as accumulation at G1 phase at 1 uM after 24 hrs by flow cytometry relative to control; format: functional; in short: as §1
HeLa [20] = assay: Induction of cell cycle arrest in human HeLa cells assessed as accumulation at subG1 phase at 1 uM after 48 hrs by flow cytometry relative to control; format: functional; in short: as §1
SW-620 [21] = assay: Induction of cell cycle arrest in human SW620 cells assessed as accumulation at subG1 phase at 1 uM after 24 hrs by flow cytometry (reference value: 0.37 +/- 0.36%); format: functional
HeLa [22] = assay: Induction of cell cycle arrest in human HeLa cells assessed as accumulation at S phase at 5 uM after 48 hrs by flow cytometry relative to control; format: functional; in short: as §1
SW-620 [23] = assay: Induction of cell cycle arrest in human SW620 cells assessed as accumulation at G2/M phase at 1 uM after 48 hrs by flow cytometry (reference value: 11.9 +/- 2.33%); format: functional
HeLa [24] = assay: Induction of cell cycle arrest in human HeLa cells assessed as accumulation at G1 phase at 5 uM after 48 hrs by flow cytometry relative to control; format: functional; in short: as §1

## Nc1ncn(C/C=C2\OC(=O)C(OCc3ccccc3)=C2OCc2ccccc2)c(=O)n1
SW-620 [1]
  Activity: 8.15%
HeLa [2]
  Activity: 0.23%
SW-620 [3]
  Activity: 0.05%
WI-38
  IC50: 4.67 µM
HeLa [4]
  Activity: 0%
MIA PaCa-2 [5]
  Activity: 29.5%
MIA PaCa-2 [6]
  Activity: 0.2%
MIA PaCa-2 [7]
  Activity: 35.6%
HeLa [8]
  Activity: 11.5%
SW-620 [9]
  Activity: 50.5%
MIA PaCa-2 [10]
  Activity: 7.05%
SW-620 [11]
  Activity: 0.2%
HepG2
  IC50: 2.72 µM
MIA PaCa-2 [12]
  IC50: 0.92 µM
HeLa [13]
  Activity: 0%
HeLa [14]
  Activity: inactive
HeLa [15]
  Activity: 65.6%
SW-620 [16]
  Activity: 24.1%
HeLa [17]
  Activity: 72.1%
HeLa [18]
  IC50: 5.91 µM
HeLa [19]
  Activity: 29.4%
HeLa [20]
  Activity: 0.02%
SW-620 [21]
  Activity: 0.56%
HeLa [22]
  Activity: 62.3%
SW-620 [23]
  Activity: 17.9%
HeLa [24]
  Activity: 23.9%
